Results: paper PMC8131326 (The Journal of Biological Chemistry, 2021)

Legend:
[1] = test system: carrageenan-induced paw edema in mice; assay: Carrageenan-induced paw edema assay; type: in vivo, Kunming mice; settings: FS48 1.5 mg/kg
Method in brief: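 Male and female Kunming mice, randomized into four groups of six. Test compound (1.5 mg/kg), saline or aspirin (5 mg/kg) given i.p. 1 h before intraplantar 1% carrageenan in saline (50 μl) into the right hind paw. Paw volume to the ankle measured by plethysmometer before injection and at 2–24 h; swelling taken as Δvolume. In a second set, paws were excised at 4 h for histology, cytokine and MPO assays. Mean ± SEM, n = 6.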

[2] = test system: Kv1.3 expression in Raw 264.7 cells; assay: Kv1.3 channel mRNA and protein expression in LPS-activated Raw 264.7 cells; type: cell-based, murine; settings: 3 μM FS48, 100 nM MgTx, 100 ng/ml LPS
Method in brief: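 Raw 264.7 cells activated with 100 ng/ml LPS and exposed to test compound (3 μM) or MgTx (100 nM) for 24 h. Kv1.3 mRNA: Trizol RNA extraction, SYBR qRT-PCR (95 °C 5 min; 40 cycles of 95 °C 15 s / 60 °C 45 s), normalized to GAPDH by 2−ΔΔCT, in triplicate. Kv1.3 protein: western blot with primary antibody 1:2000 overnight at 4 °C, HRP chemiluminescence, densitometry against GAPDH, in triplicate.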

[3] = test system: NO production in Raw 264.7 cells; assay: LPS-induced NO production and iNOS mRNA in Raw 264.7 cells; type: cell-based, murine; settings: 100 ng/ml LPS
Method in brief: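 Nitrite: 5 × 10^4 Raw 264.7 cells/well grown overnight, then given test compound (0.1–10 μM) plus 100 ng/ml LPS (E. coli O55:B5) for 24 h; supernatant assayed by Griess reagent at 540 nm. MgTx 100 nM served as positive control; cells without compound and/or LPS as negative controls; repeated four times. iNOS mRNA: 3 μM compound plus LPS for 8 h, SYBR qRT-PCR normalized to GAPDH (2−ΔΔCT), fold change versus untreated, in triplicate.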

[4] = test system: Kv current of LPS-activated Raw 264.7 cells; assay: Kv currents of LPS-activated Raw 264.7 macrophages; type: cell-based, murine
Method in brief: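 Raw 264.7 cells in DMEM/10% FBS at 37 °C, 5% CO2, LPS-activated. Whole-cell patch clamp at room temperature, held at −70 mV for 4 min to equilibrate, filtered at 2 kHz and digitized at 20 kHz, 80% series-resistance compensation. Currents compared before and after test compound or 100 nM MgTx, with amplitude taken at +40 mV. I–V curves used 150-ms steps from −50 to +40 mV, 10 mV increments, 2 s intervals. Mean ± SEM, at least four experiments.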

human Kv1.1 = assay: Whole-cell patch clamp, HEK 293T cells expressing Kv1.1; type: cell-based; settings: 0.2 mM TEA; n = 5
Method in brief: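 HEK 293T cells carrying plasmids for human Kv1.1 plus EGFP. Whole-cell patch clamp at room temperature after holding at −70 mV for 4 min, filtered at 2 kHz and digitized at 20 kHz. Currents elicited by a +10 mV depolarization were compared before and after application of the test agent.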

Compound: MgTx: a highly specific Kv1.3 blocker, positive control (UniProtKB P40755) (TIINVKCTSPKQCLPPCKAQFGQSAGAKCMNGKCKCYPH; UniProt P40755 1-39, looked up)
- effect on the second phase of carrageenan-induced paw edema ([1]; MgTx 0.4179 mg/kg, intraperitoneally 1 h before carrageenan): remarkable anti-inflammatory effects
- Kv1.3 mRNA expression induced by LPS ([2]; real-time PCR): greatly reduced
- decrease of Kv1.3 protein expression induced by LPS ([2]; 24 h, western blot normalized to GAPDH): 76.15 ± 13.81%
- inhibition of LPS-induced nitrite production ([3]; 10 μM FS48, 100 nM MgTx, 24 h, Griess reagent): about 37.65%
- LPS-induced increase of mRNA level of iNOS ([3]; exposure for 8 h, 3 μM FS48, qRT-PCR): evidently inhibited
- Kv currents at all test voltages (−50 to +40 mV) ([4]; 1 μM FS48 or 100 nM MgTx, LPS-activated Raw 264.7 cells, n = 4): reduced markedly
- reduction of amplitude of Kv current of LPS-activated macrophages ([4]; at +40 mV, 100 nM MgTx, 10 μM FS48): 59.45 ± 2.79%

Compound: CC[N+](CC)(CC)CC [TEA, tetraethylammonium]
- reduction of Kv1.1 current by TEA (human Kv1.1): 31.81 ± 1.98%

Compound: CC(=O)Oc1ccccc1C(=O)O [aspirin]
- carrageenan-induced secretion of IL-1β, IL-6, and TNF-α in paw tissues ([1]; aspirin 5 mg/kg i.p., 4 h after carrageenan): diminished
- leukocyte infiltration in paw (histological analysis) ([1]; aspirin 5 mg/kg i.p., 4 h after carrageenan, HE stain): obviously reduced
- suppression of hind paw edema at 4 h versus model group ([1]; aspirin 5 mg/kg, intraperitoneally 1 h before carrageenan (1%, 50 μl), 4 h, n = 6): approximately 44.79%
